Compound activity: PubChem, Broad Institute
The list is not random: actives were taken first. Their share in the collection is about 3%.
S100A4 MyoIIA = blocks human S100A4 binding to myosin IIA peptide | P26447 | S100A4/TAMRA-MyoIIA peptide fluorescence polarization | inhibition, % at 10.7 µM | 360,000 compounds, 0.14% hits;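 active means mean inhibition of at least 70% across replicates, with every replicate also reaching that level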
Target sequence (P26447 whole entry, looked up): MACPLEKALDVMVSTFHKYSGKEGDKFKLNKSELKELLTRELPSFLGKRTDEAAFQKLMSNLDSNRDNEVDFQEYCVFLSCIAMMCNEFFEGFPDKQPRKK
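Material: human S100A4 monomer with TAMRA-labelled myosin IIA peptide; buffer or medium: HEPES pH 7.2 with CaCl2, KCl, NaCl, DTT, Triton; compound dosing: one concentration per compound; schedule: 5 min incubation before reading; benchmarks: neutral control DMSO, positive control TFP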
SIRT5 block = inhibitors of human sirtuin-5 desuccinylase. Purified SirT5, succinyl-peptide AMC, trypsin-coupled fluorescence. AID 652115. Q9NXA8. inhibition, % at 15 µM. 330,000 compounds, 1.1% hits; in the data active means inhibition above about 15%
Target sequence (Q9NXA8 whole entry, looked up): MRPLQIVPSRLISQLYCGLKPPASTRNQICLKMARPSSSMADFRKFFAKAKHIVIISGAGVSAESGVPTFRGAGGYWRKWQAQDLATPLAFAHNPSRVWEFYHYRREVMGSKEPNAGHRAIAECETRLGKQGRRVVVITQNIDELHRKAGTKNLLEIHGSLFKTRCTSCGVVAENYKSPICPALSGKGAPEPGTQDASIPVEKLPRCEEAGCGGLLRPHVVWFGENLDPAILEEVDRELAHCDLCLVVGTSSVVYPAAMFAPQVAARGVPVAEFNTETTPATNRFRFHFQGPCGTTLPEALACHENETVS
rRNA inh HTS = inhibitors of bacterial rRNA selective over humanized ribosomes; AID 720706; GFP signal change (wild-type ribosome), % (no concentration beside the values); E. coli WT GFP vs humanized-ribosome RFP mutants, fluorescence, 24 h; hits give low values; DMSO median 0, no signal -100; 350,000 compounds, 1.6% hits;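 active means significant combined selectivity score with lowered wild-type GFP, culture density cut under 30%, mutant RFP and density less affected; inactive means any of these conditions unmet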
C2C12 statin = suppressors of simvastatin-induced myotoxicity in C2C12 myotubes | rescue of ATP level, % at 7.49 µM | ATP luminescence, 48 h; scaled: DMSO 0, geranylgeraniol control 100 | 330,000 compounds, 0.78% hits | AID 602340;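 active means mean ATP rescue above about 67%, or every replicate alone reaching that limit, limit read from the data, passing the limit was not always enough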;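 further: myotubes were challenged with 10 µM simvastatin during compound exposure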
PGC1a acetyl inh = modulators of PGC1a acetylation. inhibition, % at 15.6 µM. 350,000 compounds, 0.17% hits. U2OS PGC1a acetylation, AlphaScreen anti-acetyl-lysine; with virally co-expressed GCN5 acetyltransferase;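 active means every replicate shows inhibition of at least 40%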;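 further: 0% = neutral control wells and 100% = positive control wells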
Cneo AK release = causes C. neoformans cell lysis; adenylate kinase release luminescence, 4 h; normalised: neutral wells 0, clomiphene wells 100; lysis activity, % at 15 µM; 360,000 compounds, 0.2% hits;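 active means mean lysis activity across replicates of at least 80%, whatever share of replicates individually reach that level; inactive means mean lysis activity below 80%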
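Schedule: static 4 h at 37 °C with compound, 1 h detection; system: C. neoformans cells; benchmarks: Clomiphene as positive control; buffer or medium: fresh YPD medium; measure: luminescence rise reflecting yeast cell lysis; measured by: luminescent adenylate kinase detection reagent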
Numbers without * were called inactive; ? = inconclusive; · = not tested or not shown; ! = a repeat was not active.

SMILES	S100A4 MyoIIA	SIRT5 block	rRNA inh HTS	C2C12 statin	PGC1a acetyl inh	Cneo AK release
Cc1c(NS(=O)(=O)c2cccc(C(=O)NCc3ccccc3Cl)c2)c(=O)n(-c2ccccc2)n1C	-2	16*	-8	10	8	5
COCCNC(=S)N(CCc1c(C)[nH]c2ccc(F)cc12)Cc1cccs1	-3	8	-47	-66	·	·
COc1ccc2c3c([nH]c2c1)[C@H](CO)N(Cc1ccccc1)CC31CN(S(C)(=O)=O)C1	·	·	0	·	·	·
COc1ccc(NC(=O)Nc2ccc3c(c2)C(=O)N([C@H](C)CO)C[C@H](C)[C@@H](CN(C)S(=O)(=O)c2cccs2)OCCCC[C@@H](C)O3)cc1	10	19*	1	·	4	0
Cc1cccc(NC(=O)C2CCCN2C(=O)OCC(C)C)c1C (centres undefined)	2	-3	13	91*	5	-2
O=S(=O)(c1ccc(Cl)cc1)N1CCN(Cc2c[nH]c3ccccc23)CC1	·	·	·	-2	-8	1
O=C(Nc1ccc(S(=O)(=O)N2CCCCC2c2cccnc2)cc1)c1ccccc1F (centres undefined)	-6	-4	-35	·	-3	0
O=C(CCl)N=c1sccn1Cc1cccc2ccccc12	6	-3	-1	·	·	·
CCCCNC(=S)N/N=C/c1ccc(C#N)cc1	-5	-5	-40	·	1	86*
O=C(NN=Cc1ccccc1O)c1cccc([N+](=O)[O-])c1	-3	-7	-27*	2	40	-1
O=C(NCC1CCCCC1)[C@@H]1[C@@H](CO)[C@@H]2Cn3c(cccc3=O)[C@H]1N2CCc1ccccc1	-6	3	-10	-38	·	-1
COc1ccccc1Cn1c(=S)[nH]c2ccc(Br)cc2c1=O	-2	-1	3	-4	-12	2
O=C(CSCc1c(Cl)cccc1Cl)Nc1cccnc1	0	-4	-24*	-12	0	-2
CN1[C@H](C(=O)NC2Cc3ccccc3C2)[C@@H](CO)[C@@H]2Cn3c(ccc(-c4ccccc4)c3=O)[C@@H]21	-4	3	-8	20	·	0
COc1cccc(N=Nc2c(=O)[nH]n3c(=O)cc(C)[nH]c23)c1	·	·	·	94*	-1	·
CCn1c(-c2cc(-c3ccc(C)cc3)nc3ccccc23)n[nH]c1=S	-3	3	-29	7	7	1
C[C@@H]1CN([C@H](C)CO)C(=O)c2cc(NC(=O)C3CCCCC3)ccc2O[C@@H](C)CCCCO[C@@H]1CN(C)C(=O)Cc1ccccc1	·	·	-4	·	4	-3
CCCC#Cc1ccc2c(c1)O[C@@H](CN(C)C(=O)Nc1ccccc1F)[C@H](C)CN([C@@H](C)CO)S2(=O)=O	-3	17*	-6	-5	10	8
CC(C)C#Cc1ccc([C@H]2[C@@H](CO)N3C(=O)CN(C(=O)c4ccccn4)C[C@H]23)cc1	-13	1	4	·	-6	·
O=C(/C=C/c1ccc(Br)o1)OCc1nc2ccsc2c(=O)[nH]1	13	25*	3	4	-15	-2
C[C@H](NC(=O)[C@@H]1[C@@H](CO)[C@@H]2Cn3c(cccc3=O)[C@H]1N2Cc1ccccc1)c1ccccc1	8	19*	1	-10	·	-8
Nc1nc(CSc2ccc(Cl)cc2)nc(N2CCCCC2)n1	-6	18*	-49	·	-11	·
O=C1c2ccccc2NC(c2ccc(-c3cccc([N+](=O)[O-])c3)o2)N1O (centres undefined)	-1	-2	-21*	·	·	·
CN1C(=O)c2cc(NC(=O)c3ccc(F)cc3)ccc2OC[C@@H]2O[C@H](CC(=O)NCC3CC3)CC[C@@H]21	-4	6	-5	-12	1	-1
CC1Cc2ccccc2N1C(=O)NC1CC(=O)N(c2ccc3c(c2)OCCO3)C1 (centres undefined)	1	0	5	0	12	·
SMILES	S100A4 MyoIIA	SIRT5 block	rRNA inh HTS	C2C12 statin	PGC1a acetyl inh	Cneo AK release
C[C@@H]1CN([C@@H](C)CO)C(=O)Cc2cc(NC(=O)CCCCCC(=O)Nc3ccccc3N)ccc2O[C@H]1CN(C)S(=O)(=O)c1cccs1	·	·	0	-23	4	-1
COc1cc([N+](=O)[O-])ccc1NC(=O)CCCOc1ccccc1	·	·	·	4	9	0
COc1ccc(-c2cc(C(=O)OCc3ccccn3)c3ccccc3n2)cc1	-4	-2	-34*	1	-10	-14
C[C@@H]1CCCCO[C@@H](CN(C)Cc2ccc(C(F)(F)F)cc2)[C@H](C)CN([C@@H](C)CO)C(=O)c2cc(NS(=O)(=O)c3ccc(F)cc3)ccc2O1	-25	19*	-1	·	0	6
C[C@H](CO)N1C[C@H](C)[C@H](CN(C)S(=O)(=O)c2ccc(F)cc2)Oc2ccc(NS(=O)(=O)c3ccc(F)cc3)cc2C1=O	-1	3	1	42	-10	2
C[C@@H]1CN([C@H](C)CO)C(=O)c2cc(NC(=O)Nc3ccc4c(c3)OCO4)ccc2O[C@@H](C)CCCCO[C@H]1CN(C)C(=O)Cc1ccccc1	0	0	2	·	-4	4
Cc1ccccc1S(=O)(=O)N[C@@H]1CC[C@@H](CCn2cc(Cc3ccccc3)nn2)O[C@H]1CO	15	0	-5	-1	61*	1
CO[C@@H]1CC[C@H]2CCN(C)C(=O)C[C@H](c3ccccc3)CN(C)C(=O)c3cc(C#N)ccc3OC[C@@H]1O2	-8	0	0	17	·	2
O=C(CSc1nnc(SCC(=O)c2ccco2)s1)c1ccco1	·	·	·	·	0	0
Cc1cc2oc(=O)cc(CN3CCC(C)CC3)c2cc1C	-16	-1	-5	-7	?	0
C[C@@H]1CN([C@@H](C)CO)C(=O)c2cc(NS(=O)(=O)c3ccccc3)ccc2O[C@@H](C)CCCCO[C@@H]1CN(C)S(=O)(=O)c1ccc(F)cc1	-1	22*	0	21	-13	5
CCOC(=O)C1=CCC2C(=O)N(C3CCCCC3)C(=O)C12 (centres undefined)	11	18*	10	-3	4	-1
O=C(COc1ccc(S(=O)(=O)N2CCCC2)cc1)NCCC1=CCCCC1	-19	-3	-20*	17	9	-2
COc1ccc(-c2cnc3c(c2)C(=O)N([C@H](C)CO)C[C@@H](C)[C@@H](CN(C)C(=O)Nc2c(C)noc2C)O3)cc1	10	-3	4	28	43*	-9
COc1cccc(OC)c1OCCOc1ccc(C(=O)c2ccccc2)cc1	4	17*	-13	·	·	·
NCC[C@H]1CC[C@H](NC(=O)C2CCCCC2)[C@@H](CO)O1	4	0	3	7	-7	3
CCNC(=O)[C@H]1[C@H](CO)[C@H]2Cn3c(ccc(-c4ccccc4)c3=O)[C@H]2N1CC	59	6	2	-6	·	-4
COc1ccc(-c2ccc(NCCN3CCOCC3)nn2)cc1OC	0	16*	1	4	·	0
COc1ccc(/C=C(\NC(=O)c2cccs2)C(=O)NC(C)(C)C)cc1OC	-2	-4	12	8	·	-3
